Experimental data from different studies.
Lines come from different studies, so protocols differ.
Matrix: plasma

SMILES | test system | conditions | bioavailability
Cn1cnc(Cn2c(=O)[nH]/c(=N\c3cc4cn(C)nc4cc3Cl)n(Cc3cc(F)c(F)cc3F)c2=O)n1 | male Sprague-Dawley rat | oral, 25 mg/kg | 129%
O=C(Nc1cccnn1)N1CCN([C@@H]2CCOc3cc(C(F)(F)F)ccc32)CC1 | male Sprague-Dawley rat | oral, 0.3 mg/kg | 41%
CN(C)C(=O)Oc1cc(OC(=O)N(C)C)cc(-c2cc3ccc(O)cc3o2)c1 | male rat | oral, 5 mg/kg | 3.01%
[2H]C([2H])(c1cc(F)c(F)cc1F)n1c(=O)n(Cc2ncn(C)n2)c(=O)[nH]/c1=N\c1cc2cn(C)nc2cc1Cl | male Sprague-Dawley rat | oral, 25 mg/kg | 117%
COc1ncccc1-c1cnn2ccc(N3CCN(C(=O)OC(C)C)CC3)nc12 | rat | oral, 10 mg/kg | 50%
Cc1ncc(C)n2nc(/C=C/c3nc(N4CCCC4)cc(N4CCOCC4)n3)nc12 | male Sprague-Dawley rat | oral, 0.3 mg/kg | 33%
Cc1cnc(N2CC3(CCOCC3)C2)c(C(=O)Nc2ccc(C(=O)N3CCc4cc(C(=O)Nc5c(C)cccc5F)sc4-c4ccccc43)cc2)c1 | rat | inhaled, 2.7 mg/kg, single dose | < 3%
CS(=O)(=O)Nc1ccc(-c2ccnc(Nc3ccc(-n4ccnn4)cc3)n2)cc1 | Sprague-Dawley rat | oral, 2 mg/kg | 5%
Cl.Cl.O=C(CCN1CCCCC1)c1ccc(-c2ccc(C(=O)CCN3CCCCC3)cc2)cc1 | Sprague-Dawley rat | oral, 100 mg/kg | 24.2%
N=c1c2c(-c3ccccc3)c(-c3ccccc3)n(Cc3ccccc3)c2ncn1[C@H]1CC[C@H](O)CC1 | male Sprague-Dawley rat | oral, 2 mg/kg, single dose | > 80%
C#Cc1ccc2c(c1)C(c1ccccn1)=NCc1c(-c3cnco3)ncn1-2 | male Sprague-Dawley rat | intraperitoneal, 10 mg/kg | 69%
O=C([O-])C(=O)[O-].[NH-][C@@H]1CCCC[C@H]1[NH-].[Pt+4] (relative stereo) | rat | intravenous, 5 mg/kg | 100%
CCC[C@@](N)(CO)CCc1ccc(OCCCCCC(C)C)cc1 | rat | oral, 30 mg/kg | 35%
